Assay [1] has as its target Opioid receptors; mu/kappa/delta. The experiment in a line: (§1) In vitro inhibitory activity against opioid receptor in Guinea pig ileum. It counts as tissue-based, Cavia porcellus.
Another assay concerns Mus musculus. The experiment in a line: Effective dose for the inhibition of acetylcholine induced mouse abdominal contriction was determined in vivo. It counts as functional. To be noted: Abdomen. An outline of the steps:
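Mouse abdominal constriction induced by acetylcholine. Compounds given sc in saline vehicle. ED50 reported in mg/kg sc, with 95% confidence limits, or both values where only two determinations were made.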

The species entered for assay [2] is Oryctolagus cuniculus. The experiment in a line: In vitro antagonist affinity constant was measured on rabbit vas deferens. Type of assay: functional.
Assay [3] concerns the target Mu-type opioid receptor (Cavia porcellus) (UniProt P97266). The experiment in a line: Dose ratio IC50 after beta-FNA (10e-6 M) 30 min pretreatment on guinea pig ileum and IC50 before beta-FNA treatment against opioid receptor mu in guinea pig ileum. Type of assay: tissue-based.
The nature of assay [4]: as §1. Type of assay: functional, tissue-based.
Assay [5] is filed under the species Oryctolagus cuniculus. The experiment in a line: In vitro antagonist affinity constant was measured on rabbit vas deferens AT 10e-6 M concentration. It counts as functional.

Sequence of Mu-type opioid receptor (Cavia porcellus) (P97266 whole entry): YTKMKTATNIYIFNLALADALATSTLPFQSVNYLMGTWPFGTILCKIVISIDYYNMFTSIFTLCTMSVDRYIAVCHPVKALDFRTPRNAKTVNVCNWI

On to `CN1CCC2(c3cccc(O)c3)CC=CC[C@H]2C1` (some centres not stated), for which the IC50 – broadly, the point on the concentration scale where inhibition reaches its midpoint – in assay [1] was determined as 130 nM. Moreover, the ED50 (usually the midpoint of the dose-response relation) with Mus musculus worked out at 0.5 mg/kg. In the assay filed under Oryctolagus cuniculus [2], the pKB – broadly, the KB on a negative log10 scale, so that one unit is a factor of ten – was 5.4. For the same compound, the Dose ratio in assay [3] was above 30.

On to `C=C1CC[C@H]2CN(CC3CCC3)CCC2(c2cccc(O)c2)C1` (some centres not stated), for which the ED50 with Mus musculus came to 0.23 mg/kg. For the same compound, the pKB in the assay listed under Oryctolagus cuniculus [2] is 5.3.

Consider `C=CCN1CCC2(c3cccc(O)c3)CC=CC[C@H]2C1` (some centres not stated), for which the 50% effect level in the assay on Mus musculus (ED50) was put at a dose of 1.91 mg/kg. In addition, the pKB in the assay listed under Oryctolagus cuniculus [2] was 5.6.

With `O=C1CCC2(c3cccc(O)c3)CCN(CC3CC3)C[C@@H]2C1` (some centres not stated), the ED50 in the assay on Mus musculus is above 10 mg/kg.

`O=C1CC[C@H]2CN(CC3CC3)CCC2(c2cccc(O)c2)C1` (some centres not stated) displayed an IC50 in assay [1] of 120 nM. In the assay with Mus musculus, this compound came in with an ED50 of 1.6 mg/kg. In addition, in the assay listed under Oryctolagus cuniculus [2], the pKB stood at 6.1. Further, the Dose ratio in assay [3] amounted to 1.4.

Consider `C=CCN1CCC2(c3cccc(O)c3)CC(=C)CC[C@H]2C1` (some centres not stated), for which the IC50 in assay [1] was 140 nM. Also, the ED50 in the assay with Mus musculus was determined as 0.55 mg/kg. The compound also came in with a pKB in the assay filed under Oryctolagus cuniculus [2] of 5.5. Besides, in assay [3], the Dose ratio came to 3.3.

Regarding `C=C1CCC2(c3cccc(O)c3)CCN(CC3CCC3)C[C@@H]2C1` (some centres not stated), the ED50 in the assay with Mus musculus came out at 1.06 mg/kg. For the same compound, the negative logarithm of the KB (pKB) in the assay listed under Oryctolagus cuniculus [2] stood at 5.3.

On to `CC[C@@]12CCN(CC3CC3)C(C(=O)c3ccc(O)cc31)[C@@H]2C` [ETHYLKETOCYCLAZOCINE], for which, in the assay on Mus musculus, the 50% effect level (ED50) was put at a dose of 0.08 mg/kg. For the same compound, it took 0.5 nM to reach half-maximal inhibition in assay [4] (IC50).

On to `Oc1cccc(C23CC=CC[C@H]2CN(CC2CC2)CC3)c1` (some centres not stated), for which, in assay [1], the IC50 came to 90 nM. The ED50 with Mus musculus is 0.53 mg/kg. In addition, the Dose ratio in assay [3] was found to be 2.3.

The compound `Oc1cccc(C23C=C[C@H](O)C[C@H]2CN(CC2CC2)CC3)c1` (some centres not stated) showed an ED50 in the assay on Mus musculus above 10 mg/kg. In addition, in the assay listed under Oryctolagus cuniculus [2], the pKB is 5.6.

In the case of `C=C1CCC2(c3cccc(O)c3)CCN(CC3CC3)C[C@@H]2C1` (some centres not stated), the ED50 in the assay on Mus musculus was found to be 1.3 mg/kg. Further, the pKB in the assay filed under Oryctolagus cuniculus [2] worked out at 5.8.

Regarding `Oc1cccc(C23CC=CC[C@H]2CN(CC2CCC2)CC3)c1` (some centres not stated), the IC50 in assay [1] was found to be 60 nM. The ED50 with Mus musculus was determined as 0.39 mg/kg. Further, the pKB in the assay filed under Oryctolagus cuniculus [2] stood at 5.7. Besides, the Dose ratio in assay [3] amounted to 14.7.

Turning to `C=C1CC[C@H]2CN(CC3CC3)CCC2(c2cccc(O)c2)C1` (some centres not stated), the IC50 in assay [1] worked out at 15 nM. This compound displayed an ED50 in the assay with Mus musculus of 0.17 mg/kg. In the assay filed under Oryctolagus cuniculus [2], the pKB came to 6.3. Moreover, the Dose ratio in assay [3] amounted to 1.7.

In the assay on Mus musculus, `CN1CC[C@]23c4c5ccc(O)c4O[C@H]2[C@@H](O)C=C[C@H]3[C@H]1C5` [MORPHINE] yielded an ED50 of 0.47 mg/kg.

For `C=C1C[C@H](C)[C@H]2CN(CC3CC3)CCC2(c2cccc(O)c2)C1` (some centres not stated), the ED50 in the assay on Mus musculus turned out to be 3.3 mg/kg. The pKB in the assay listed under Oryctolagus cuniculus [2] was determined as 4.8.

In assay [1], `C=C1CC[C@H]2CN(C)CCC2(c2cccc(O)c2)C1` (some centres not stated) returned an IC50 of 60 nM. The ED50 with Mus musculus came out at 0.18 mg/kg. Also, in the assay filed under Oryctolagus cuniculus [2], the pKB was 5.9. Moreover, the Dose ratio in assay [3] amounted to 22.

`Oc1cccc(C23CC[C@H](O)C[C@H]2CN(CC2CCC2)CC3)c1` (some centres not stated) registered an ED50 in the assay with Mus musculus above 10 mg/kg.

`O=C1CCC2(c3cccc(O)c3)CCN(CC3CCC3)C[C@@H]2C1` (some centres not stated) came in with an ED50 with Mus musculus above 10 mg/kg.

Compound `Oc1cccc(C23CCCC[C@H]2CN(CC2CC2)CC3)c1` (some centres not stated) came in with an IC50 in assay [1] of 150 nM. Besides, the ED50 with Mus musculus is 1.09 mg/kg. Moreover, in the assay filed under Oryctolagus cuniculus [5], testing at 1 µM gave an inhibition of 24%. In addition, the Dose ratio in assay [3] stood at 2.8.

`Oc1cccc(C23CC[C@H](O)C[C@H]2CN(CC2CC2)CC3)c1` (some centres not stated) returned an ED50 in the assay on Mus musculus above 10 mg/kg.

In turn, `C=C1C[C@@H](C)[C@H]2CN(CC3CC3)CCC2(c2cccc(O)c2)C1` (some centres not stated) displayed an ED50 in the assay on Mus musculus of 0.05 mg/kg. Moreover, the IC50 in the assay listed under Oryctolagus cuniculus [2] worked out at 28000 nM.

The values above are taken from ChEMBL document CHEMBL1126023, “Synthesis, antinociceptive activity, and opioid receptor profiles of substituted trans-3-(decahydro- and octahydro-4a-isoquinolinyl)phenols” (J Med Chem, 1992).
